According to ChEMBL document CHEMBL5705905, “Pharmacological targeting of kinases MST1 and MST2 augments tissue repair and regeneration” (Sci Transl Med, 2016):
Activity calls are given as the source filed them. The calls are words filed in the database; no cut-off is given here.

Experiments:
[1] = test system: Tyrosine-protein kinase ABL1 (Homo sapiens), P00519 [Y253F]; experiment: Inhibition of phosphorylated ABL1 Y253F mutant (unknown origin) assessed as remaining activity at 1 uM by Kinome scan method relative to control
[2] = target: Tyrosine-protein kinase ABL1 (Homo sapiens) (UniProt P00519); experiment: Inhibition of phosphorylated ABL1 (unknown origin) assessed as remaining activity at 1 uM by Kinome scan method relative to control
[3] = target: 5'-AMP-activated protein kinase catalytic subunit alpha-1 (Homo sapiens) (UniProt Q13131); experiment: Inhibition of AMPK-alpha1 (unknown origin) assessed as remaining activity at 1 uM by Kinome scan method relative to control
Chain of 5'-AMP-activated protein kinase catalytic subunit alpha-1 (Homo sapiens) (Q13131 whole entry, looked up): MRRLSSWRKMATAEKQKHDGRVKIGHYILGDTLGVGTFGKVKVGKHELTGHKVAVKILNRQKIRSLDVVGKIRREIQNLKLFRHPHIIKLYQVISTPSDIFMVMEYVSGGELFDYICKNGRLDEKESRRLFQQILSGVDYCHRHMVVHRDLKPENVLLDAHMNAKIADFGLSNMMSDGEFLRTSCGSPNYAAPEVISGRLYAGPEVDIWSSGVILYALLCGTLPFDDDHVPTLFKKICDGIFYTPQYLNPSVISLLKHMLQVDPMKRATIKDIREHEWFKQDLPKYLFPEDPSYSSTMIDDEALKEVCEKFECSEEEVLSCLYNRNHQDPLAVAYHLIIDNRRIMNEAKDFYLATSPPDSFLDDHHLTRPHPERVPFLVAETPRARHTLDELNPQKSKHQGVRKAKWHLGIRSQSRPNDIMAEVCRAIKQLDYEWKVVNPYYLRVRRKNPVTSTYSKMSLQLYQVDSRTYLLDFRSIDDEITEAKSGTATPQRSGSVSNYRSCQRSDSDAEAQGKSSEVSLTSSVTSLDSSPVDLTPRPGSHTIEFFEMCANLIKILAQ
Method in brief: (§1)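 Active-site-dependent competition-binding (KINOMEscan) panel of 468 kinases, test compound at 1 μM (from a 10 mM DMSO stock). Read-out is ctrl% = (test signal − positive control signal)/(negative control signal − positive control signal) × 100. DMSO is the negative control (100%) and a control compound is the positive control (0%). Lower ctrl% means tighter binding.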

[4] = test system: Serine/threonine-protein kinase B-raf (Homo sapiens), P15056 [V600E]; experiment: Inhibition of BRAF V600E mutant (unknown origin) assessed as remaining activity at 1 uM by Kinome scan method relative to control; method in brief: as §1
[5] = target: Serine/threonine-protein kinase BRSK1 (Homo sapiens) (UniProt Q8TDC3); experiment: Inhibition of BRSK1 (unknown origin) assessed as remaining activity at 1 uM by Kinome scan method relative to control; method in brief: as §1
[6] = target: Serine/threonine-protein kinase Chk2 (Homo sapiens) (UniProt O96017); experiment: Inhibition of CHEK2 (unknown origin) assessed as remaining activity at 1 uM by Kinome scan method relative to control
Method in brief: (§2)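 Active-site-dependent competition-binding profiling (KINOMEscan) at 1 μM against a 468-kinase panel; compound supplied from a 10 mM DMSO stock. Read-out is ctrl% = (test signal − positive control signal)/(negative control signal − positive control signal) × 100. DMSO is the negative control (100%) and a control compound the positive control (0%). Lower ctrl% means tighter binding.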

[7] = target: Tyrosine-protein kinase CSK (Homo sapiens) (UniProt P41240); experiment: Inhibition of CSK (unknown origin) assessed as remaining activity at 1 uM by Kinome scan method relative to control; method in brief: as §2
[8] = test system: Epidermal growth factor receptor (Homo sapiens), P00533 [L861Q]; experiment: Inhibition of EGFR L861Q mutant (unknown origin) assessed as remaining activity at 1 uM by Kinome scan method relative to control
[9] = target: Mitogen-activated protein kinase 6 (Homo sapiens) (UniProt Q16659); experiment: Inhibition of ERK3 (unknown origin) assessed as remaining activity at 1 uM by Kinome scan method relative to control
Chain of Mitogen-activated protein kinase 6 (Homo sapiens) (Q16659 whole entry): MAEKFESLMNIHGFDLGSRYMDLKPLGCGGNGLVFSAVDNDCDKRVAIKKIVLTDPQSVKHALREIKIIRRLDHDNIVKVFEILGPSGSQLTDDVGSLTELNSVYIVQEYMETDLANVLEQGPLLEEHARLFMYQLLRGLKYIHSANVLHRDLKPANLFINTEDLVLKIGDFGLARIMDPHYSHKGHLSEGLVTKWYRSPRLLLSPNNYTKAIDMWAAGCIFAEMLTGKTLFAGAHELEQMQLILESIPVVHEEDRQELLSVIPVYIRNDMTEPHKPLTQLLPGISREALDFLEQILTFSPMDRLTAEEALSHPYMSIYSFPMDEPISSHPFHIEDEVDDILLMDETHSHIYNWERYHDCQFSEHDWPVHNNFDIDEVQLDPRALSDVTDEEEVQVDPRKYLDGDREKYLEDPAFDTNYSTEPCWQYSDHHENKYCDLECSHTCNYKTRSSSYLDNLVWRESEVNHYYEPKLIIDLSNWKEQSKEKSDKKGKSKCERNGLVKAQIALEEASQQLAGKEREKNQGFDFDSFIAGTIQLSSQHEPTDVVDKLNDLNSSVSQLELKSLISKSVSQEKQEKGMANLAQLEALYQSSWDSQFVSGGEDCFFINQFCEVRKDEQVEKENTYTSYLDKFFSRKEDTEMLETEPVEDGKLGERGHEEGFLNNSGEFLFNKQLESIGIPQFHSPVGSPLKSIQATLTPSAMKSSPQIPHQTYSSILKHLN

[10] = test system: Fibroblast growth factor receptor 3 (Homo sapiens), P22607 [G697C]; experiment: Inhibition of FGFR3 G697C mutant (unknown origin) assessed as remaining activity at 1 uM by Kinome scan method relative to control
Chain of Fibroblast growth factor receptor 3 (Homo sapiens), P22607 [G697C] (P22607 whole entry G697C): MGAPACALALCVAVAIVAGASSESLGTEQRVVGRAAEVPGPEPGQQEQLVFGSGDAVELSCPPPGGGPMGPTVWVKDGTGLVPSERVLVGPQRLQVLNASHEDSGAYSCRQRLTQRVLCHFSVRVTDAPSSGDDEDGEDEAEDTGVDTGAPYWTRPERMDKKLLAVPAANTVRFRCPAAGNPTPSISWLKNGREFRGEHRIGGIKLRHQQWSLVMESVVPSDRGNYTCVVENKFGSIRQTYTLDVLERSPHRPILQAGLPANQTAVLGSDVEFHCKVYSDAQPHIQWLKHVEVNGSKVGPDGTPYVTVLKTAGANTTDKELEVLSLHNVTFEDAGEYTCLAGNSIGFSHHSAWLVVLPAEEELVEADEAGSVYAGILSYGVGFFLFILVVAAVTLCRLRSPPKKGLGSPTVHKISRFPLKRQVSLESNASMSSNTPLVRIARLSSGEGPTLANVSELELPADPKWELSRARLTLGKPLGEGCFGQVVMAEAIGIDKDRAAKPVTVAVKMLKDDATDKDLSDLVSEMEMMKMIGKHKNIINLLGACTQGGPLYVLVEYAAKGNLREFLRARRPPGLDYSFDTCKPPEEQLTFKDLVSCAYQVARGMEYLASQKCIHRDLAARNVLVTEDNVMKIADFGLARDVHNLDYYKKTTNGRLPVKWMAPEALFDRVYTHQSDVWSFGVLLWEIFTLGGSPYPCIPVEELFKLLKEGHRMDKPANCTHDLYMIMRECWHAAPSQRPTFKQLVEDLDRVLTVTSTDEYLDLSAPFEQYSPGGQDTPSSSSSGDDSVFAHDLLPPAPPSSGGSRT

[11] = test system: Receptor-type tyrosine-protein kinase FLT3 (Homo sapiens), P36888 [UNDEFINED MUTATION]; experiment: Inhibition of FLT3 […]/D835V mutant (unknown origin) assessed as remaining activity at 1 uM by Kinome scan method relative to control
[12] = target: Cyclin-G-associated kinase (Homo sapiens) (UniProt O14976); experiment: Inhibition of GAK (unknown origin) assessed as remaining activity at 1 uM by Kinome scan method relative to control
Chain of Cyclin-G-associated kinase (Homo sapiens) (O14976 whole entry): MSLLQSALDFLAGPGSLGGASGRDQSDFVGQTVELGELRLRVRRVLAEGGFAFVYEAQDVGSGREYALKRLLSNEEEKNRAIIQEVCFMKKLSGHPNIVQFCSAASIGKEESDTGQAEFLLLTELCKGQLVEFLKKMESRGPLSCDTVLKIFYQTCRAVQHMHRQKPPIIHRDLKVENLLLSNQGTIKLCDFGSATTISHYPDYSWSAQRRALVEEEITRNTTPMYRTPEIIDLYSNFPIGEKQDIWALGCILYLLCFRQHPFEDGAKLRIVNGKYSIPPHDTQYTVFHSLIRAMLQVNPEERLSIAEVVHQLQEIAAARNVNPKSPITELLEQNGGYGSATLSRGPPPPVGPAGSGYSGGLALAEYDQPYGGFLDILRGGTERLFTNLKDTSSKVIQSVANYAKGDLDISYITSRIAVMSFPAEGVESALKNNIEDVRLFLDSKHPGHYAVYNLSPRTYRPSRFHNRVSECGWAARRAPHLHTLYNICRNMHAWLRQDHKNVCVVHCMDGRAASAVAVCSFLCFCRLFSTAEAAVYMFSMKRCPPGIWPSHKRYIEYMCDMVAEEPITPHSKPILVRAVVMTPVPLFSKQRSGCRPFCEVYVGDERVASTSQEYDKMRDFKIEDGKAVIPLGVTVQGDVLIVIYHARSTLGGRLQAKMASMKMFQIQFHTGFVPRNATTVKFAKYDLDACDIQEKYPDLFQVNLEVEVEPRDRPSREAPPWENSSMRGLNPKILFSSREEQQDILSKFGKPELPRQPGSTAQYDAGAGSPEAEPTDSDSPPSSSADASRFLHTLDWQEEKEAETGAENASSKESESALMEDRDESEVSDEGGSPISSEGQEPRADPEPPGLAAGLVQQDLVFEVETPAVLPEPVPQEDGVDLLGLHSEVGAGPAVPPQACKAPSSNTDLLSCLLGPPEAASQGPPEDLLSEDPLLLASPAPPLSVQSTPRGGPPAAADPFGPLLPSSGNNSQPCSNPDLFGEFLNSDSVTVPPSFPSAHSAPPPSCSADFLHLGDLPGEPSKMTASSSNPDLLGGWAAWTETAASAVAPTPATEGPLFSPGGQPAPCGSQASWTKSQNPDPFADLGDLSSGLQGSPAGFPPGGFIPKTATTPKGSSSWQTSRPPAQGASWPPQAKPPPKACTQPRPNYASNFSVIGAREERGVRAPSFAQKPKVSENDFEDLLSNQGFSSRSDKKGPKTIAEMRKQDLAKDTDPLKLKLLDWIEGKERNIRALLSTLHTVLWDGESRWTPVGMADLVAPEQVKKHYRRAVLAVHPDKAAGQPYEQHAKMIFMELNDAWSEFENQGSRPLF

[13] = target: Mitogen-activated protein kinase 10 (Homo sapiens) (UniProt P53779); experiment: Inhibition of JNK3 (unknown origin) assessed as remaining activity at 1 uM by Kinome scan method relative to control
Chain of Mitogen-activated protein kinase 10 (Homo sapiens) (P53779 whole entry): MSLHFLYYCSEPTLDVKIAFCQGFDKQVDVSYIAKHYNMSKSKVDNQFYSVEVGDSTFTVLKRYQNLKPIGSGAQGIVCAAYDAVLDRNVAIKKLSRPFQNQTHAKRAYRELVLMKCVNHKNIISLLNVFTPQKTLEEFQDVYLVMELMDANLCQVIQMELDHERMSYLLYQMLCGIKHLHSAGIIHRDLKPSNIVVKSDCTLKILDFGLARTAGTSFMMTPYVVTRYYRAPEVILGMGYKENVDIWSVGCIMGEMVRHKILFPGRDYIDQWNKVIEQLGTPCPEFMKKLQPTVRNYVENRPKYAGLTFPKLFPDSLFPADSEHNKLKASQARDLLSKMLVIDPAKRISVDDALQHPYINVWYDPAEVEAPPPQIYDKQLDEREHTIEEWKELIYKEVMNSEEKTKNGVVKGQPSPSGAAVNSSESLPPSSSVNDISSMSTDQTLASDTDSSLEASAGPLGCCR

[14] = target: Serine/threonine-protein kinase STK11 (Homo sapiens) (UniProt Q15831); experiment: Inhibition of LKB1 (unknown origin) assessed as remaining activity at 1 uM by Kinome scan method relative to control
[15] = target: Maternal embryonic leucine zipper kinase (Homo sapiens) (UniProt Q14680); experiment: Inhibition of MELK (unknown origin) assessed as remaining activity at 1 uM by Kinome scan method relative to control
[16] = target: Serine/threonine-protein kinase PAK 1 (Homo sapiens) (UniProt Q13153); experiment: Inhibition of PAK1 (unknown origin) assessed as remaining activity at 1 uM by Kinome scan method relative to control
[17] = target: Cyclin-dependent kinase 14 (Homo sapiens) (UniProt O94921); experiment: Inhibition of PFTK1 (unknown origin) assessed as remaining activity at 1 uM by Kinome scan method relative to control
[18] = test system: Phosphatidylinositol 4,5-bisphosphate 3-kinase catalytic subunit alpha isoform (Homo sapiens), P42336 [H1047Y]; experiment: Inhibition of PIK3CA H1047Y mutant (unknown origin) assessed as remaining activity at 1 uM by Kinome scan method relative to control
[19] = target: Membrane-associated tyrosine- and threonine-specific cdc2-inhibitory kinase (Homo sapiens) (UniProt Q99640); experiment: Inhibition of PKMYT1 (unknown origin) assessed as remaining activity at 1 uM by Kinome scan method relative to control
[20] = target: Serine/threonine-protein kinase PRP4 homolog (Homo sapiens) (UniProt Q13523); experiment: Inhibition of PRP4 (unknown origin) assessed as remaining activity at 1 uM by Kinome scan method relative to control
[21] = target: Activated CDC42 kinase 1 (Homo sapiens) (UniProt Q07912); experiment: Inhibition of TNK2 (unknown origin) assessed as remaining activity at 1 uM by Kinome scan method relative to control
[22] = target: High affinity nerve growth factor receptor (Homo sapiens) (UniProt P04629); experiment: Inhibition of TRKA (unknown origin) assessed as remaining activity at 1 uM by Kinome scan method relative to control
[23] = target: Tyrosine-protein kinase receptor TYRO3 (Homo sapiens) (UniProt Q06418); experiment: Inhibition of TYRO3 (unknown origin) assessed as remaining activity at 1 uM by Kinome scan method relative to control
[24] = target: Serine/threonine-protein kinase WNK4 (Homo sapiens) (UniProt Q96J92); experiment: Inhibition of WNK4 (unknown origin) assessed as remaining activity at 1 uM by Kinome scan method relative to control
Chain of Serine/threonine-protein kinase WNK4 (Homo sapiens) (Q96J92 whole entry, canonical isoform): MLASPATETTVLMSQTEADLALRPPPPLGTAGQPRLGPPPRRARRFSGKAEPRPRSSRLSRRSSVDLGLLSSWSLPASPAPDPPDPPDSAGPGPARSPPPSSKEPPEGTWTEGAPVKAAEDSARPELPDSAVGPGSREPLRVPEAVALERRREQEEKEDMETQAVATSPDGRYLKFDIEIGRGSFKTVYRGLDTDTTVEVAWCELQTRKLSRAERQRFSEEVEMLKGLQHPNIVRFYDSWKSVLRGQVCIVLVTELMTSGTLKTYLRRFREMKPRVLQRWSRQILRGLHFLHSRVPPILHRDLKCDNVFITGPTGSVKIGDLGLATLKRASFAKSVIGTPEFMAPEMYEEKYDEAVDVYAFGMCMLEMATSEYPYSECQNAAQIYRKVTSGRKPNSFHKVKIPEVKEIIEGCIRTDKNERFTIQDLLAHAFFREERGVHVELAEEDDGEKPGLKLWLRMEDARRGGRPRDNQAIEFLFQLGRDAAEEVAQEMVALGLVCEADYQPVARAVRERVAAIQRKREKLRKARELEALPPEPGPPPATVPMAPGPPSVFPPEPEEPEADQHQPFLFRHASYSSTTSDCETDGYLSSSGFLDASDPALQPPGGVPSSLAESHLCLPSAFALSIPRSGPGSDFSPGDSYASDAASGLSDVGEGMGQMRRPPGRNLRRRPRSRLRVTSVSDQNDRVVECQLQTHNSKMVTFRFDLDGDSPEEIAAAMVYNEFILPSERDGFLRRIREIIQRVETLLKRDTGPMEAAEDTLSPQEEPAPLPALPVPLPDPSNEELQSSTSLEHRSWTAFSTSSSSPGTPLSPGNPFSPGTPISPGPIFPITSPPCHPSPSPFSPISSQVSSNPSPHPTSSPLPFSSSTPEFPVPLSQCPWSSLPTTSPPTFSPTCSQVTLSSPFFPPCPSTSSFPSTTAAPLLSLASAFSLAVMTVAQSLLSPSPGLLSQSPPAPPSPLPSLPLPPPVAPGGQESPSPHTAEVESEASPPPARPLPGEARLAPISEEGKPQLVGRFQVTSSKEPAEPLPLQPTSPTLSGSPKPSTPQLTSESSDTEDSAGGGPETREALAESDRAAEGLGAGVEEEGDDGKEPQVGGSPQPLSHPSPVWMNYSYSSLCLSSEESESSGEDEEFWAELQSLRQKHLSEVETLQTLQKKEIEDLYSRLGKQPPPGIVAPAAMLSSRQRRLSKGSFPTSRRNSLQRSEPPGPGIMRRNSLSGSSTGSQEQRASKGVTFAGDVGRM

[25] = target: Phosphatidylinositol 4,5-bisphosphate 3-kinase catalytic subunit alpha isoform (Homo sapiens, UniProt P42336, H1047L); experiment: Binding affinity to PIK3CA H1047L mutant (unknown origin) assessed as dissociation constant
[26] = target: Phosphatidylinositol 4,5-bisphosphate 3-kinase catalytic subunit gamma isoform (Homo sapiens, UniProt P48736); experiment: Binding affinity to PIK3CG (unknown origin) assessed as dissociation constant
[27] = target: Phosphatidylinositol 4-phosphate 5-kinase type-1 gamma (Homo sapiens, UniProt O60331); experiment: Inhibition of PIP5K1C (unknown origin) in presence of ATP by enzymatic assay
[28] = test system: Mus musculus; experiment: Protection against human hepatocyte transplanted FRG mouse assessed as Fah-deficient hepatocyte survival at 1 mg/kg, ip administrated once a daily for 28 days by H&E staining based immunohistochemical analysis; assay type: functional, organism-based; conditions: Liver, time 28.0 day

CN1C(=O)c2sccc2N(C)c2nc(Nc3ccc(S(N)(=O)=O)cc3)ncc21
Activity [1]: 15% | Activity [2]: 13% | Activity [3]: 100% | Activity [4]: 100% | Activity [5]: 96% | Activity [6]: 100% | Activity [7]: 100% | Activity [8]: 64% | Activity [9]: 100% | Activity [10]: 95% | Activity [11]: 27% | Activity [12]: 48% | Activity [13]: 82% | Activity [14]: 96% | Activity [15]: 100% | Activity [16]: 100% | Activity [17]: 100% | Activity [18]: 57% | Activity [19]: 100% | Activity [20]: 97% | Activity [21]: 95% | Activity [22]: 56% | Activity [23]: 100% | Activity [24]: 95% | Kd [25]: 34 nM | Kd [26]: 4.8 nM | IC50 [27]: 436 nM | Activity [28]: inactive
